# Active and inactive are the calls of the source. The calls are words filed in the database; no cut-off is given here.
# Legend:
# [1] = system: Rattus norvegicus; experiment: Antidiabetic activity in Wistar albino rat assessed as reduction of fasting blood glucose level administered qd for 9 days by oral glucose tolerance test (RVb = 83.33 +/- 1.54 mg/dl); format: functional
# [2] = system: Rattus norvegicus; experiment: Antidiabetic activity in Wistar albino rat assessed as reduction of blood glucose level administered qd for 9 days measured after 30 mins last post dose by oral glucose tolerance test (RVb = 183.2 +/- 3.68 mg/dl); format: functional
# [3] = system: Rattus norvegicus; experiment: Antidiabetic activity in Wistar albino rat assessed as reduction of blood glucose level administered qd for 9 days by glucose oxidation method (RVb = […] +/- […] mg/dl); format: functional
# [4] = system: Rattus norvegicus; experiment: Antidiabetic activity in Wistar albino rat assessed as reduction of blood glucose level administered qd for 9 days measured after 90 mins last post dose by oral glucose tolerance test (RVb = 135.7 +/- 2.9 mg/dl); format: functional
# [5] = system: Rattus norvegicus; experiment: Anticonvulsant activity in Wistar albino rat assessed as time spent on tonic flexion phase at 85 mg/kg by MES test (RVb = 3.12 +/- 0.31 sec); format: functional
# Summary of the method: (§1)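 Maximal electroshock (MES) convulsion model in rats. Duration in seconds of the flexion, extensor, clonus and stupor phases was recorded, along with recovery or death. The vehicle control was 1% w/w gum acacia and phenytoin was the reference. Data are mean ± SEM, with P < 0.05 taken as significant.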
# [6] = system: Rattus norvegicus; experiment: Anticonvulsant activity in Wistar albino rat assessed as time spent on tonic extensor phase at 85 mg/kg by MES test (RVb = 11 +/- 0.57 sec); format: functional; summary of the method: as §1
# [7] = system: Nucleic Acid; experiment: Induction of Escherichia coli DNA cleavage at 25 mg after 2 hrs using ethidium bromide staining by agarose gel electrophoresis methos; format: nucleic-acid assay
# Summary of the method: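 Genomic DNA came from E. coli grown 24 h at 37 °C in nutrient broth. It was extracted by SDS/EDTA lysis, phenol then chloroform–isoamyl alcohol, and ethanol precipitation, and dissolved in TAE. Samples were incubated with the DNA 2 h at 37 °C, mixed 1:1 with bromophenol blue, and run on agarose in TAE at 50 V alongside a DNA marker. Gels were ethidium bromide stained 10–15 min and cleavage judged visually.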
# [8] = system: Rattus norvegicus; experiment: Anticonvulsant activity in Wistar albino rat assessed as time spent on stupor phase at 85 mg/kg by MES test (RVb = 218.33 +/- 5.80 sec); format: functional; summary of the method: as §1
# [9] = system: Rattus norvegicus; experiment: Anticonvulsant activity in Wistar albino rat assessed as time spent on clonic convulsions phase at 85 mg/kg by MES test (RVb = 16.80 +/- 2.50 sec); format: functional; summary of the method: as §1
# [10] = system: Rattus norvegicus; experiment: Anticonvulsant activity in Wistar albino rat assessed as time spent on stupor phase at 70 mg/kg by MES test (RVb = 218.33 +/- 5.80 sec); format: functional; summary of the method: as §1
# [11] = system: Rattus norvegicus; experiment: Anticonvulsant activity in Wistar albino rat assessed as time spent on tonic extensor phase at 70 mg/kg by MES test (RVb = 11 +/- 0.57 sec); format: functional; summary of the method: as §1
# [12] = system: Rattus norvegicus; experiment: Anticonvulsant activity in Wistar albino rat assessed as time spent on tonic flexion phase at 70 mg/kg by MES test (RVb = 3.12 +/- 0.31 sec); format: functional; summary of the method: as §1
# [13] = system: Rattus norvegicus; experiment: Anticonvulsant activity in Wistar albino rat assessed as time spent on clonic convulsions phase at 70 mg/kg by MES test (RVb = 16.80 +/- 2.50 sec); format: functional; summary of the method: as §1
# [14] = system: Rattus norvegicus; experiment: Anticonvulsant activity in Wistar albino rat assessed as time spent on tonic extensor phase at 75 mg/kg by MES test (RVb = 11 +/- 0.57 sec); format: functional; summary of the method: as §1
# [15] = system: Rattus norvegicus; experiment: Anticonvulsant activity in Wistar albino rat assessed as time spent on stupor phase at 75 mg/kg by MES test (RVb = 218.33 +/- 5.80 sec); format: functional; summary of the method: as §1
# [16] = system: Rattus norvegicus; experiment: Anticonvulsant activity in Wistar albino rat assessed as time spent on clonic convulsions phase at 75 mg/kg by MES test (RVb = 16.80 +/-2.50 sec); format: functional; summary of the method: as §1
# [17] = system: Rattus norvegicus; experiment: Anticonvulsant activity in Wistar albino rat assessed as time spent on tonic flexion phase at 75 mg/kg by MES test (RVb = 3.12 +/- 0.31 sec); format: functional; summary of the method: as §1
# [18] = system: Rattus norvegicus; experiment: Anticonvulsant activity in Wistar albino rat assessed as time spent on tonic extensor phase at 82 mg/kg by MES test; format: functional; summary of the method: as §1
# [19] = system: Rattus norvegicus; experiment: Anticonvulsant activity in Wistar albino rat assessed as time spent on clonic convulsions phase at 82 mg/kg by MES test (RVb = 16.80 +/- 2.50 sec); format: functional; summary of the method: as §1
# [20] = system: Rattus norvegicus; experiment: Anticonvulsant activity in Wistar albino rat assessed as time spent on tonic flexion phase at 82 mg/kg by MES test (RVb = 3.12 +/- 0.31 sec); format: functional; summary of the method: as §1
# [21] = system: Rattus norvegicus; experiment: Anticonvulsant activity in Wistar albino rat assessed as time spent on stupor phase at 82 mg/kg by MES test (RVb = 218.33 +/- 5.80 sec); format: functional; summary of the method: as §1
# [22] = system: Rattus norvegicus; experiment: Anticonvulsant activity in Wistar albino rat assessed as time spent on stupor phase at 65 mg/kg by MES test (RVb = 218.33 +/- 5.80 sec); format: functional; summary of the method: as §1
# [23] = system: Rattus norvegicus; experiment: Anticonvulsant activity in Wistar albino rat assessed as time spent on tonic flexion phase at 65 mg/kg by MES test (RVb = 3.12 +/- 0.31 sec); format: functional; summary of the method: as §1
# [24] = system: Rattus norvegicus; experiment: Anticonvulsant activity in Wistar albino rat assessed as time spent on clonic convulsions phase at 65 mg/kg by MES test (RVb = 16.80 +/- 2.50 sec); format: functional; summary of the method: as §1
# [25] = system: Rattus norvegicus; experiment: Anticonvulsant activity in Wistar albino rat assessed as time spent on tonic extensor phase at 65 mg/kg by MES test (RVb = 11 +/- 0.57 sec); format: functional; summary of the method: as §1
smiles,measurement,setting,value
Clc1ccc(-c2nnc(CSc3nc4ccccc4[nH]3)o2)cc1,Activity,[1],74.83 mg/dL
same,Activity,[2],173.2 mg/dL
same,Activity,[3],386.7 mg/dL
same,Activity,[4],120 mg/dL
COc1ccc(Cl)cc1C(=O)NCCc1ccc(S(=O)(=O)NC(=O)NC2CCCCC2)cc1 [GLYBURIDE],Activity,[2],176.8 mg/dL
same,Activity,[3],139.2 mg/dL
same,Activity,[4],105.7 mg/dL
O=C(CSc1nc2ccccc2[nH]1)NN1C(=O)CSC1c1ccccc1O (stereo unspecified),Time,[5],3.14 s
same,Time,[6],4.33 s
same,Activity,[7],Active
same,Time,[8],209.3 s
same,Time,[9],15.62 s
Cc1ccc(C2SCC(=O)N2NC(=O)CSc2nc3ccccc3[nH]2)cc1 (stereo unspecified),Time,[10],207.3 s
same,Time,[11],11 s
same,Time,[12],3.12 s
same,Time,[13],14.62 s
COc1ccc(C2SCC(=O)N2NC(=O)CSc2nc3ccccc3[nH]2)cc1 (stereo unspecified),Time,[14],9.5 s
same,Time,[15],208 s
same,Time,[16],12.62 s
same,Time,[17],3.02 s
c1ccc(-c2nnc(CSc3nc4ccccc4[nH]3)o2)cc1,Activity,[1],76.33 mg/dL
same,Activity,[2],180.2 mg/dL
same,Activity,[7],inactive
same,Activity,[3],337.2 mg/dL
same,Activity,[4],107.7 mg/dL
COc1cccc(C2SCC(=O)N2NC(=O)CSc2nc3ccccc3[nH]2)c1O (stereo unspecified),Time,[18],4.21 s
same,Time,[19],16.2 s
same,Time,[20],3.3 s
same,Time,[21],213.8 s
O=[N+]([O-])c1ccc(-c2nnc(CSc3nc4ccccc4[nH]3)o2)c(Cl)c1,Activity,[1],77.17 mg/dL
same,Activity,[2],155.3 mg/dL
same,Activity,[3],187.7 mg/dL
same,Activity,[4],121.7 mg/dL
c1cncc(-c2nnc(CSc3nc4ccccc4[nH]3)o2)c1,Activity,[1],81.34 mg/dL
same,Activity,[2],181.8 mg/dL
same,Activity,[3],343.3 mg/dL
same,Activity,[4],122.8 mg/dL
O=C(CSc1nc2ccccc2[nH]1)NN1C(=O)CSC1c1ccco1 (stereo unspecified),Time,[22],208.6 s
same,Time,[23],4.2 s
same,Time,[24],1 s
same,Time,[25],5.3 s

# Reference: ChEMBL document CHEMBL1157848, “Derivatives of benzimidazole pharmacophore: synthesis, anticonvulsant, antidiabetic and DNA cleavage studies” (2010)
